Laboratory results published in ChEMBL document CHEMBL4251654, “Structure-based design of human immuno- and constitutive proteasomes inhibitors” (Eur J Med Chem, 2018).

Assays:
[1] = molecular target: T1, Proteasome Macropain subunit MB1 (Homo sapiens, UniProt P28074); assay: Inhibition of human 20S constitutive proteasome beta-5 using Suc-LLVY-AMC as substrate incubated for 15 mins measured for 45 mins by fluorescence assay
T1 sequence (P28074 whole entry): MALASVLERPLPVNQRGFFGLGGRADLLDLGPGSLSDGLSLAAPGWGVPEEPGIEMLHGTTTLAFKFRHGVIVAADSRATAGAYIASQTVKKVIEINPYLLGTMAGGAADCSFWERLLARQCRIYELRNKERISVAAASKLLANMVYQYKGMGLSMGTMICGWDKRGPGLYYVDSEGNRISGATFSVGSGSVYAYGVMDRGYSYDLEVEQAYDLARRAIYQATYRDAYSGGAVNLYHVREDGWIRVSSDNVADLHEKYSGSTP
Method in brief: (§1)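 Human 20S cCP or iCP (0.3 nM) was exposed to compound (0.001-50 μM) for 15 min in pH 8 buffer of 20 mM Tris-HCl, 10% glycerol, 0.01% SDS, 2% DMSO. Suc-LLVY-AMC at 20 μM followed. Fluorescence (ex 360/em 460 nm) was read 45 min at 37 °C versus untreated enzyme.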

[2] = molecular target: T2, Proteasome subunit beta type-8 (Homo sapiens, UniProt P28062); assay: Inhibition of human 20S immunoproteasome beta-5 using Suc-LLVY-AMC as substrate incubated for 15 mins measured for 45 mins by fluorescence assay; method in brief: as §1
T2 sequence (P28062 whole entry): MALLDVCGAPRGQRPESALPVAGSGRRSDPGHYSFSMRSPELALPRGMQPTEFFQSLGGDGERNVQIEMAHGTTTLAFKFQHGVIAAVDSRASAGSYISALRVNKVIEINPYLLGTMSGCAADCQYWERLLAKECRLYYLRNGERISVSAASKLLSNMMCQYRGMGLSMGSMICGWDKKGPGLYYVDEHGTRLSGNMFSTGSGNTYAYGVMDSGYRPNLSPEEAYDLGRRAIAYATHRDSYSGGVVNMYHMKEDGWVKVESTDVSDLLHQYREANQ

[3] = molecular target: T3, Proteasome Macropain subunit MB1 (Homo sapiens) (UniProt P28074); assay: Inhibition of human 20S constitutive proteasome beta-5 at 50 uM using Suc-LLVY-AMC as substrate incubated for 15 mins measured for 45 mins by fluorescence assay relative to control; method in brief: as §1
T3 sequence (whole entry): T1 sequence (P28074 whole entry)

[4] = molecular target: T4, Proteasome subunit beta type-8 (Homo sapiens) (UniProt P28062); assay: Inhibition of human 20S immunoproteasome beta-5 at 50 uM using Suc-LLVY-AMC as substrate incubated for 15 mins measured for 45 mins by fluorescence assay relative to control; method in brief: as §1
T4 sequence (whole entry): T2 sequence (P28062 whole entry)

[5] = molecular target: T5, Proteasome subunit beta type-9 (Homo sapiens, UniProt P28065); assay: Inhibition of human 20S immunoproteasome beta-1 using Ac-PAL-AMC as substrate incubated for 15 mins measured for 45 mins by fluorescence assay
T5 sequence (P28065 whole entry): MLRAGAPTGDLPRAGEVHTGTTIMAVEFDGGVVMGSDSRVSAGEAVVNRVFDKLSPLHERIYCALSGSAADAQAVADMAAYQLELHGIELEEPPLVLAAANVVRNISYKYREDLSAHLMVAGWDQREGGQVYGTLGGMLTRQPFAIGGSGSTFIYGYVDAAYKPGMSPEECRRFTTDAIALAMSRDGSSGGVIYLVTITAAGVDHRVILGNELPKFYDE
Method in brief: (§2)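 Human 20S immunoproteasome (0.3 nM) was given 15 min with compound (0.001-50 μM) in pH 8 buffer of 20 mM Tris-HCl, 10% glycerol, 0.01% SDS, 2% DMSO. Ac-PAL-AMC at 50 μM was the substrate. Fluorescence (ex 360/em 460 nm) was followed 45 min at 37 °C relative to control.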

[6] = molecular target: T6, Proteasome component C5 (Homo sapiens) (UniProt P20618); assay: Inhibition of human 20S constitutive proteasome beta-1 at 50 uM using Z-LLE-betaNA as substrate incubated for 15 mins measured for 45 mins by fluorescence assay relative to control
T6 sequence (whole entry): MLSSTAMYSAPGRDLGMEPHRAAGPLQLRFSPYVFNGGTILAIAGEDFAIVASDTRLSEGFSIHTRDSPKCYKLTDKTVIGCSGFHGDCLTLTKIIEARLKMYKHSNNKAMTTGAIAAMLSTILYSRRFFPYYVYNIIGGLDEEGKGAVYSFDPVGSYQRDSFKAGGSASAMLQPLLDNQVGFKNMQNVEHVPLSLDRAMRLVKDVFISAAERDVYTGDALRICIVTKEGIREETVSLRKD
Method in brief: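 Human 20S constitutive proteasome, 0.3 nM, was preincubated 15 min with compound (0.001-50 μM) in pH 8 Tris-HCl 20 mM, 10% glycerol, 0.01% SDS, 2% DMSO. Z-LLE-βNA at 50 μM was added. βNA fluorescence (ex 340/em 404 nm) was monitored 45 min at 37 °C against an untreated control.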

[7] = molecular target: T7, Proteasome subunit beta type-9 (Homo sapiens) (UniProt P28065); assay: Inhibition of human 20S immunoproteasome beta-1 at 50 uM using Ac-PAL-AMC as substrate incubated for 15 mins measured for 45 mins by fluorescence assay relative to control; method in brief: as §2
T7 sequence (whole entry): T5 sequence (P28065 whole entry)

[8] = molecular target: T8, Proteasome subunit beta type-10 (Homo sapiens, UniProt P40306); assay: Inhibition of human 20S immunoproteasome beta-2 using BocLRR-AMC as substrate incubated for 15 mins measured for 45 mins by fluorescence assay
T8 sequence (P40306 whole entry): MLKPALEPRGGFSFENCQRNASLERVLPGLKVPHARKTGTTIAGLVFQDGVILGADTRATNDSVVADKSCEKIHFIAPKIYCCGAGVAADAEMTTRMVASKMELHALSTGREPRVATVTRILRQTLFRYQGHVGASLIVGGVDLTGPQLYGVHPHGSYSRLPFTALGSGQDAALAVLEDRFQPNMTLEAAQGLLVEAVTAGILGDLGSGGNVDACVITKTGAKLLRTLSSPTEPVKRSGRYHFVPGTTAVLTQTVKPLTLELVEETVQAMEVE

[9] = molecular target: Proteasome Macropain subunit (Homo sapiens) (UniProt P49721); assay: Inhibition of human 20S constitutive proteasome beta-2 at 50 uM using BocLRR-AMC as substrate incubated for 15 mins measured for 45 mins by fluorescence assay relative to control
Method in brief: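 Purified human 20S proteasome (cCP or iCP), 0.3 nM, preincubated 15 min with compound (0.001-50 μM) in pH 8 buffer of 20 mM Tris-HCl, 10% glycerol, 0.005% Triton X-100, 2% DMSO. Then Boc-LRR-AMC at 50 μM was added. AMC fluorescence (ex 360/em 460 nm) was followed 45 min at 37 °C. Activity is relative to an untreated control.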

[10] = molecular target: T9, Proteasome subunit beta type-10 (Homo sapiens) (UniProt P40306); assay: Inhibition of human 20S immunoproteasome beta-2 at 50 uM using BocLRR-AMC as substrate incubated for 15 mins measured for 45 mins by fluorescence assay relative to control
T9 sequence (whole entry): T8 sequence (P40306 whole entry)

Huh-7 = assay: Cytotoxicity against human HuH7 cells assessed as reduction in cell viability after 48 hrs by Hoechst 33342 staining based HCS assay; format: functional; conditions: huh-7
Method in brief: (§3)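 Cells were grown at 37 °C, 5% CO2 in medium with 10% FBS, 1% penicillin-streptomycin, 2 mM glutamine: DMEM for HuH7, MDA-MB-231 and fibroblasts, EMEM for Caco2, McCoy's for HCT116, RPMI for PC3 and NCI-H727. 4000 cells/well were seeded and dosed 24 h later at 0.1-25 μM final, from DMSO stocks. After 48 h they were fixed in ethanol/acetic acid and Hoechst-stained nuclei were counted by imaging. Survival is relative to DMSO. EC50 came from dose-response curves.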

Caco-2 = assay: Cytotoxicity against human Caco2 cells assessed as reduction in cell viability after 48 hrs by Hoechst 33342 staining based HCS assay; format: functional; method in brief: as §3
MDA-MB-231 = assay: Cytotoxicity against human MDA-MB-231 cells assessed as reduction in cell viability after 48 hrs by Hoechst 33342 staining based HCS assay; format: functional; method in brief: as §3
HCT-116 = assay: Cytotoxicity against human HCT116 cells assessed as reduction in cell viability after 48 hrs by Hoechst 33342 staining based HCS assay; format: functional; method in brief: as §3
PC-3 = assay: Cytotoxicity against human PC3 cells assessed as reduction in cell viability after 48 hrs by Hoechst 33342 staining based HCS assay; format: functional; method in brief: as §3
NCI-H727 = assay: Cytotoxicity against human NCI-H727 cells assessed as reduction in cell viability after 48 hrs by Hoechst 33342 staining based HCS assay; format: functional; method in brief: as §3
MCF7 = assay: Cytotoxicity against human MCF7 cells assessed as reduction in cell viability after 48 hrs by Hoechst 33342 staining based HCS assay; format: functional
Fibroblast = assay: Cytotoxicity against human fibroblasts assessed as reduction in cell viability at 25 uM after 48 hrs by Hoechst 33342 staining based HCS assay
[11] = Homo sapiens, Caco-2, 48 h, read-out: EC50
[12] = Homo sapiens, MDA-MB-231, 48 h, read-out: EC50
[13] = Homo sapiens, HCT-116, 48 h, read-out: EC50
[14] = Homo sapiens, PC-3, 48 h, read-out: EC50
[15] = Homo sapiens, MCF7, 48 h, read-out: EC50

Sequence of Proteasome Macropain subunit (Homo sapiens) (P49721 whole entry): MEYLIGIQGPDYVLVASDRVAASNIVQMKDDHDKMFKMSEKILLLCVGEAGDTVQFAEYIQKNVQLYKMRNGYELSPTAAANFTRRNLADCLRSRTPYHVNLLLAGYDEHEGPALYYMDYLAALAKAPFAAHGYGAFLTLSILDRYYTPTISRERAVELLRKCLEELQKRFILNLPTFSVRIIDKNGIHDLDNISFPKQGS

IC50 [1] [µM] | IC50 [2] [µM] | inhibition [3] [%] | inhibition [4] [%] | IC50 [5] [µM] | inhibition [6] [%] | inhibition [7] [%] | IC50 [8] [µM] | inhibition [9] [%] | inhibition [10] [%] | SMILES | EC50 (Huh-7) | EC50 (MDA-MB-231; [12]) [µM] | EC50 (HCT-116; [13]) [µM] | EC50 (PC-3; [14]) [µM] | EC50 (MCF7; [15]) [µM] | Activity (Fibroblast) | EC50 (Caco-2; caco-2) | EC50 (NCI-H727; nci-h727) | also measured
0.0071 | 0.0102 | > 85 | > 85 | 23.8 | > 85 | > 85 | 6.6 | > 85 | > 85 | C[C@@H](O)[C@@H](NC(=O)c1ccc(OCc2ccccc2)cc1)C(=O)N[C@@H](C[C@]1(O)C(=O)Nc2ccccc21)C(=O)NCc1ccccc1 | Not Active | 0.7 | 0.2 | 0.4 | 0.7 | Non-Toxic | – | – | EC50 (Caco-2; [11]): 5 µM; EC50 (NCI-H727; Homo sapiens, NCI-H727, 48 h, read-out: EC50): 2 µM
0.113 | 0.17 | > 85 | > 85 | 52 | > 85 | > 85 | 28.3 | > 85 | > 85 | C[C@H](NC(=O)c1ccc(OCc2ccccc2)cc1)C(=O)N[C@@H](C[C@]1(O)C(=O)Nc2ccccc21)C(=O)NCc1ccccc1 | Not Active | 23 | 10 | 24 | 21 | Non-Toxic | Not Active | Not Active | –
1.48 | 1.6 | > 85 | > 85 | 16.1 | > 85 | > 85 | – | – | – | CC(C)(C)OC(=O)N[C@@H](Cc1ccc(OCc2ccccc2)cc1)C(=O)N[C@@H](CC(N)=O)C(=O)N[C@@H](C[C@]1(O)C(=O)Nc2ccccc21)C(=O)NCc1ccccc1 | Not Active | – | – | – | – | Non-Toxic | Not Active | Not Active | EC50 (MDA-MB-231; mda-mb-231): Not Active; EC50 (HCT-116; hct-116): Not Active; EC50 (PC-3; pc-3): Not Active; EC50 (MCF7; mcf7): Not Active
0.125 | 0.2 | > 85 | > 85 | 8.8 | > 85 | > 85 | 5.8 | > 85 | > 85 | C[C@H](O)[C@@H](NC(=O)[C@H](Cc1ccc(OCc2ccccc2)cc1)NC(=O)OC(C)(C)C)C(=O)N[C@@H](C[C@]1(O)C(=O)Nc2ccccc21)C(=O)NCc1ccccc1 | Not Active | 9 | 9 | 10 | 9 | Non-Toxic | – | Not Active | EC50 (Caco-2; [11]): 32 µM
0.35 | 0.26 | > 85 | > 85 | 14 | > 85 | > 85 | 14.3 | > 85 | > 85 | C[C@H](NC(=O)Cc1cccc(Oc2ccccc2)c1)C(=O)N[C@@H](C[C@]1(O)C(=O)Nc2ccccc21)C(=O)NCc1ccccc1 | – | – | – | – | – | – | – | – | –
6.2 | 7.8 | > 85 | > 85 | 12.6 | > 85 | > 85 | 8.9 | > 85 | > 85 | CC(C)(C)OC(=O)N[C@@H](Cc1ccc(OCc2ccccc2)cc1)C(=O)NCC(=O)N[C@@H](C[C@]1(O)C(=O)Nc2ccccc21)C(=O)NCc1ccccc1 | – | – | – | – | – | – | – | – | –
– | – | – | – | – | – | – | – | – | – | C[C@H](NC(=O)[C@H](Cc1ccc(OCc2ccccc2)cc1)NC(=O)OC(C)(C)C)C(=O)N[C@@H](C[C@]1(O)C(=O)Nc2ccccc21)C(=O)NCc1ccccc1 | Not Active | – | 32 | – | 26 | Non-Toxic | Not Active | Not Active | EC50 (MDA-MB-231; mda-mb-231): Not Active; EC50 (PC-3; pc-3): Not Active
1.4 | 1.9 | > 85 | > 85 | 2.77 | > 85 | > 85 | 2.7 | > 85 | > 85 | C[C@H](NC(=O)[C@H](Cc1ccc(OCc2ccccc2)cc1)NC(=O)OC(C)(C)C)C(=O)N[C@@H](C[C@]1(O)C(=O)Nc2ccccc21)C(=O)NCc1cccc2ccccc12 | – | – | – | – | – | – | – | – | –
